Laboratory results from ChEMBL document CHEMBL4190227, “Syntheses, toxicities and anti-inflammation of H2S-donors based on non-steroidal anti-inflammatory drugs” (Eur J Med Chem, 2017).
Active and inactive are the calls of the source. No cut-off for these calls is given here.

Tests used:
HepG2 = assay: Cytotoxicity against human HepG2 cells assessed as reduction in cell survival after 24 hrs by MTT assay; type: cell-based; conditions: HepG2, 24 h
[1] = Drug degradation in phosphate buffer assessed as H2S release by measuring test compound half life at 40 uM measured every 5 mins in presence of L-cysteine by UV-Vis spectrometry; type: physicochemical
How it was run: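 Sulfide release at 37.5 °C: donor (40 mM THF stock) added to pH 7.4 phosphate buffer with 1.0 mM L-cysteine; aliquots taken every 5 min into zinc acetate/N,N-dimethyl-1,4-phenylenediamine/FeCl3 in HCl, A670 read 15 min later; H2S quantified against Na2S standard curve (5–150 μM); release curve plotted vs time; four independent experiments.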

L02 = assay: Cytotoxicity against human LO2 cells assessed as reduction in cell survival after 24 hrs by MTT assay; type: cell-based; conditions: L02, 24 h
RAW264.7 [2] = assay: Antiinflammatory activity in mouse RAW264.7 cells assessed as LPS-induced TNFalpha levels at 100 uM incubated for 24 hrs post LPS induction by ELISA relative to control; type: functional
How it was run: (§1)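 LPS (1 μg/mL) for 4 h, then compound at 10, 50, 100 μM for 24 h; cells lysed in RIPA, spun 12,000×g 10 min, protein normalised by BCA to 0.1 mg/mL; target (TNF-α, HO-1, IL-10 or COX-2) quantified by sandwich ELISA kit with mouse-specific polyclonal antibodies; four independent experiments.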

[3] = (§2) Cytotoxicity against mouse RAW264.7 cells assessed as cell viability at 10 to 100 uM treated for 24 hrs in absence of LPS by MTT assay; type: cell-based; conditions: RAW264.7 cells, read-out: Activity
How it was run: (§3)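 Macrophages in high-glucose DMEM + 10% heat-inactivated FBS, 2 mM glutamine, 37 °C, 5% CO2; exposed 24 h to 10, 50, 100 μM with or without LPS 1 μg/mL; MTT added 4 h, formazan dissolved in DMSO, A570, expressed as % of control; four independent experiments.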

RAW264.7 [4] = assay: Antiinflammatory activity in mouse RAW264.7 cells assessed as increase in IL10 levels at 10 to 100 uM measured after 24 hrs in absence of LPS by ELISA; type: functional, cell-based
How it was run: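 Macrophages exposed 24 h to 10, 50, 100 μM without LPS; lysates (RIPA, 12,000×g spin) normalised by BCA to 0.1 mg/mL protein; IL-10 measured by mouse-specific sandwich ELISA kit; four independent experiments, mean ± SD.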

[5] = biological target: T1, Nitric oxide synthase, inducible (Mus musculus) (UniProt P29477); assay: Inhibition of iNOS in mouse RAW264.7 cells assessed as reduction in LPS-induced NO production administered for 24 hrs post LPS induction by Griess method; type: cell-based
T1 sequence (whole entry): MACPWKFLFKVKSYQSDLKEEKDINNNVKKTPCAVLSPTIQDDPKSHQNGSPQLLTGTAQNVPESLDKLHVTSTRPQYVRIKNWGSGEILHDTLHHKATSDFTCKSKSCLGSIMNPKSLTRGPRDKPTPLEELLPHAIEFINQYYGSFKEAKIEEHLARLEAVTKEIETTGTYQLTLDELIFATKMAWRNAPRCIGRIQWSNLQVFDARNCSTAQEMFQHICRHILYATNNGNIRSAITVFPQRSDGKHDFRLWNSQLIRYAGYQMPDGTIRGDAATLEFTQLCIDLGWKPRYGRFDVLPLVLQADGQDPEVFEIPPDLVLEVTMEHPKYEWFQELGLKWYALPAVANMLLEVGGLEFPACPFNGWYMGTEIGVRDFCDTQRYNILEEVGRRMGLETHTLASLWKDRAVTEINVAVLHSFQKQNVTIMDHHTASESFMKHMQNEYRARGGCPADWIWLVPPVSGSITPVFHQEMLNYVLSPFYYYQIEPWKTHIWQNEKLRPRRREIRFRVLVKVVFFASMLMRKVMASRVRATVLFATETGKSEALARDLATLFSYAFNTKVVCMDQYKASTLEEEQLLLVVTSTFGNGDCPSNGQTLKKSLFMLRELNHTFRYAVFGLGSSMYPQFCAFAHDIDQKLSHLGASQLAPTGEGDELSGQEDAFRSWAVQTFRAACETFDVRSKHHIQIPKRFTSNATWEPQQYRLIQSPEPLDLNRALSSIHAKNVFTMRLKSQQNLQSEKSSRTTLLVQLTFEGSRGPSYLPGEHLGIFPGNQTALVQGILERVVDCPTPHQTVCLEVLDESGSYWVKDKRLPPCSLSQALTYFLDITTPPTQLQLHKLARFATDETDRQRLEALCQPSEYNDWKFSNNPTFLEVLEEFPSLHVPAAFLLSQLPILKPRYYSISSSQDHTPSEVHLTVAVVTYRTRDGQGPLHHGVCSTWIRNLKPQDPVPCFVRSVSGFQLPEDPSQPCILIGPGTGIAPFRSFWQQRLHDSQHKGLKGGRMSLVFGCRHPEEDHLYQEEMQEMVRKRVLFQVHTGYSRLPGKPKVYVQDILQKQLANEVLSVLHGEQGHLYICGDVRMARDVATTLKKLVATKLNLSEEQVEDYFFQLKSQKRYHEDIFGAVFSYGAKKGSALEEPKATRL
How it was run: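 RAW264.7 cells stimulated with LPS 1 μg/mL for 4 h, then compound (10, 50, 100 μM) for 24 h; culture medium reacted with Griess reagents I and II, absorbance 570 nm; nitrite from sodium nitrite standard curve (0–100 μM in medium); four independent experiments, mean ± SD.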

RAW264.7 [6] = assay: Inhibition of LPS-induced COX2 expression in mouse RAW264.7 cells at 100 uM incubated for 24 hrs post LPS induction by ELISA relative to control; type: functional; conditions: RAW264.7, 24 h, read-out: INH; how it was run: as §1
[7] = (§4) Cytotoxicity against mouse RAW264.7 cells assessed as cell viability at 10 to 100 uM treated for 24 hrs post LPS induction by MTT assay; type: cell-based; conditions: RAW264.7 cells, read-out: Activity; how it was run: as §3
RAW264.7 [8] = assay: Antiinflammatory activity in mouse RAW264.7 cells assessed as increase in LPS-induced HO-1 expression incubated for 24 hrs post LPS induction by ELISA; type: functional, cell-based; how it was run: as §1
[9] = Drug degradation in phosphate buffer assessed as H2S release by measuring test compound half life at 40 uM measured every 5 mins in presence of TECP by UV-Vis spectrometry; type: physicochemical
How it was run: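 Sulfide release at 37.5 °C: donor (40 mM THF stock) added to pH 7.4 phosphate buffer with 1.0 mM TECP; aliquots taken every 5 min into methylene blue cocktail (zinc acetate, N,N-dimethyl-1,4-phenylenediamine, FeCl3 in HCl), A670 read 15 min later; H2S from Na2S calibration curve; concentration vs time curve; four independent experiments.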

RAW264.7 [10] = assay: Antiinflammatory activity in mouse RAW264.7 cells assessed as increase in LPS-induced IL10 levels at 10 to 100 uM incubated for 24 hrs post LPS induction by ELISA; type: functional, cell-based; how it was run: as §1
RAW264.7 [11] = assay: Antiinflammatory activity in mouse RAW264.7 cells assessed as reduction in LPS-induced TNFalpha levels incubated for 24 hrs post LPS induction by ELISA; type: functional, cell-based; how it was run: as §1
RAW264.7 [12] = assay: Antiinflammatory activity in mouse RAW264.7 cells assessed as increase in LPS-induced HO-1 expression at 100 uM incubated for 24 hrs post LPS induction by ELISA relative to contol; type: functional; how it was run: as §1
RAW264.7 [13] = assay: Inhibition of LPS-induced COX2 expression in mouse RAW264.7 cells at 10 to 100 uM incubated for 24 hrs post LPS induction by ELISA; type: functional, cell-based; how it was run: as §1
RAW264.7 [14] = assay: as §2; type: cell-based; conditions: raw264.7, 24 h, 100 µM; how it was run: as §3
Danio rerio [15] = species: Danio rerio; assay: Toxicity in AB zebrafish embryo assessed as rate of embryo malformation at 0.5 to 20 uM measured at 96 hrs post fertilization by stereoscopic dissecting light microscopic analysis relative to DMF; type: organism-based; conditions: in vivo
How it was run: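 AB embryos exposed from 4 hpf through 96 hpf to compound or DMF vehicle (1:1000); malformations scored at 96 hpf under stereoscopic dissecting microscope; 100 embryos per group in three replicates; three independent experiments, mean ± SD.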

Danio rerio [16] = species: Danio rerio; assay: Toxicity in AB zebrafish embryo assessed as reduction in hatching rate of embryos up to 5 uM measured at 48 hrs post fertilization by dissecting light microscopic analysis; type: organism-based; conditions: in vivo
How it was run: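 AB embryos exposed from 4 to 72 hpf to compound (0.5–20 μM) or DMF vehicle (1:1000), one embryo per well; hatch rate scored at 48 hpf; n=100 per group in three replicates; three independent experiments, mean ± SD.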

RAW264.7 [17] = assay: as §4; type: cell-based; conditions: raw264.7, 24 h, 100 µM; how it was run: as §3

| Structure (SMILES) | half-life at 40 µM [9] [min] | IC50 (HepG2) [mM] | IC50 (L02) [mM] | other results |
| --- | --- | --- | --- | --- |
| O=C(CCCCC1CCSS1)Oc1ccc2ccc(=O)oc2c1 (stereo not drawn) | – | 0.917 | 2.54 | half-life at 40 µM [1]: 4.6 min |
| CC(C)Cc1ccc(C(C)C(=O)Oc2ccc(-c3cc(=S)ss3)cc2)cc1 (stereo not drawn) | 1.4 | 0.923 | 0.889 | Activity (RAW264.7 [2]): 5 - 20%; viability at 24 h, up to 100 µM [3]: 70 to 110%; Activity (RAW264.7 [4]): Active; inhibition [5]: Dose-dependent effect; inhibition at 100 µM (RAW264.7 [6]): 60%; viability at 24 h, up to 100 µM [7]: 70 to 110%; Activity (RAW264.7 [8]): Dose-dependent effect; Activity (RAW264.7 [10]): Active; Activity (RAW264.7 [11]): Dose-dependent effect; fold change (FC) (RAW264.7 [12]): >3 |
| CC1=C(CC(=O)Oc2ccc(C(N)=S)cc2)c2cc(F)ccc2/C1=C\c1ccc([S+](C)[O-])cc1 (stereo not drawn) | 3.1 | 1.08 | 1.48 | – |
| COc1ccc2cc(C(C)C(=O)Oc3ccc(C(N)=S)cc3)ccc2c1 (stereo not drawn) [ATB-346] | 13.4 | 0.228 | 3.61 | viability at 24 h, up to 100 µM [3]: 70 to 110%; Activity (RAW264.7 [4]): Active; inhibition [5]: Dose-dependent effect; inhibition (RAW264.7 [13]): Active; viability at 24 h, up to 100 µM [7]: 70 to 110%; Activity (RAW264.7 [8]): Dose-dependent effect; Activity (RAW264.7 [10]): Active; Activity (RAW264.7 [11]): Dose-dependent effect; fold change (FC) (RAW264.7 [12]): <=2 |
| NC(=S)c1ccc(OC(=O)c2ccc(Cl)cc2)cc1 | 14.4 | 1.06 | > 0.8 | – |
| COc1ccc2c(c1)c(CC(=O)Oc1ccc(-c3cc(=S)ss3)cc1)c(C)n2C(=O)c1ccc(Cl)cc1 | 1.8 | 3.29 | 0.337 | Activity (RAW264.7 [2]): 5 - 20%; Activity (RAW264.7 [14]): Non-Toxic; Activity (RAW264.7 [4]): Active; inhibition [5]: Dose-dependent effect; Activity (Danio rerio [15]): 2%; Activity (Danio rerio [16]): Toxic; inhibition (RAW264.7 [13]): Active; Activity (RAW264.7 [17]): Non-Toxic; Activity (RAW264.7 [8]): Dose-dependent effect; Activity (RAW264.7 [10]): Active; Activity (RAW264.7 [11]): Dose-dependent effect; fold change (FC) (RAW264.7 [12]): <=2 |
| NC(=S)c1ccccc1 | 0.9 | – | – | – |
| O=C(O)CCCCC1CCSS1 (stereo not drawn) [LIPOIC ACID, ALPHA] | – | – | – | half-life at 40 µM [1]: 118 min |

Further lines, with some results ahead:

| half-life at 40 µM [9] [min] | Structure (SMILES) | IC50 (HepG2) [mM] | IC50 (L02) [mM] | other results |
| --- | --- | --- | --- | --- |
| 3.1 | COc1ccc2cc(C(C)C(=O)Oc3ccc(-c4cc(=S)ss4)cc3)ccc2c1 (stereo not drawn) | 1.12 | 1.04 | – |
| 1.9 | O=C(/C=C/c1ccccc1)Oc1ccc(-c2cc(=S)ss2)cc1 | 1.08 | 0.536 | – |
| 3.3 | CC(C(=O)Oc1ccc(C(N)=S)cc1)c1ccc(-c2ccccc2)c(F)c1 (stereo not drawn) | 1.68 | > 0.8 | – |
| 3.4 | CC(C(=O)Oc1ccc(-c2cc(=S)ss2)cc1)c1cccc(C(=O)c2ccccc2)c1 (stereo not drawn) | 1.28 | 0.544 | – |
| 3.9 | Oc1ccc(-c2cc(=S)ss2)cc1 | – | – | – |
| 4.4 | NC(=S)c1ccc(OC(=O)/C=C/c2ccccc2)cc1 | 0.41 | > 0.8 | – |
| 7.1 | NC(=S)c1ccc(OC(=O)c2ccccc2Cl)cc1 | 1.06 | 1.09 | – |
| 9.8 | CC(C(=O)Oc1ccc(C(N)=S)cc1)c1cccc(C(=O)c2ccccc2)c1 (stereo not drawn) | 1.07 | 1.18 | – |
